# Assay outcomes (PubChem BioAssay)
# Runt-CBFb FRET: inhibitors of RUNX1 Runt–CBFb binding, primary screen, biochemical, FRET, Cerulean-Runt, Venus-CBFb, uHTS | Runt-related transcription factor 1 (Homo sapiens) + Core-binding factor subunit beta … | Cerulean-Runt/Venus-CBFb FRET ratio 530/480, 1 h | inhibition, % at 20 µM | actives 0.46% (n = 220,000) | AID 1496, 2009;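 active = inhibition over about 50% at 20 µM in the single-dose screen, limit read from the data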;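 note: 0% = DMSO wells and 100% = excess unlabeled CBFb competitor control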
# Target sequence (Q01196 whole entry, looked up): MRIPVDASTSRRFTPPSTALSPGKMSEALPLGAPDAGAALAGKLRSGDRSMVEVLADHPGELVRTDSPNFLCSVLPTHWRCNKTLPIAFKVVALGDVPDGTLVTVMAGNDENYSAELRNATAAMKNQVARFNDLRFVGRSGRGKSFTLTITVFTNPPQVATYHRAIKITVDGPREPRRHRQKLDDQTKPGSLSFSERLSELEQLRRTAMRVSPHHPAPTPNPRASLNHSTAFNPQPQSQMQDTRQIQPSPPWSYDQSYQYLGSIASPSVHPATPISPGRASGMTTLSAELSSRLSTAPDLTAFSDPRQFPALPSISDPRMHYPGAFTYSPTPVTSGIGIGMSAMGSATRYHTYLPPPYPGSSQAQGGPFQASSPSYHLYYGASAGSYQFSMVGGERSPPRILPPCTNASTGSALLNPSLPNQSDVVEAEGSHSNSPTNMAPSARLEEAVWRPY
# Target sequence (Q13951 whole entry, looked up): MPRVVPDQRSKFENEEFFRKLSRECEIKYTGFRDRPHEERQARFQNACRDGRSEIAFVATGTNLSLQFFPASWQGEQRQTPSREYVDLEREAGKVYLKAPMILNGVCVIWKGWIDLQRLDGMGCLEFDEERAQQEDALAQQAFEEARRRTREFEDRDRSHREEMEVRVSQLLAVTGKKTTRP
#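 Assay system: Cerulean-Runt domain fusion protein, energy donor; Signal: fluorescence energy transfer, 422 nm excitation, 530/480 nm emission; Timing: 1 h compound exposure, room temperature; Control set: unlabeled CBFb; Medium: Tris buffer pH 7.5 with salts and BSA; Compound: single test concentration of 20 µM, 1% DMSO final; Probe or stimulus: Venus-CBFb 100 nM.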
# Runt-SMMHC FRET: inhibitors of RUNX1 Runt–CBFb-SMMHC binding, primary screen, biochemical, FRET, Cerulean-Runt, Venus-CBFb-SMMHC, uHTS | AID 1434, 2008 | inhibition, % at 20 µM | Cerulean-Runt/Venus-CBFb-SMMHC FRET ratio 530/480, 1 h | actives 0.74% (n = 220,000) | Runt-related transcription factor 1 (Homo sapiens) + Core-binding factor subunit beta …;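 active = mean inhibition across duplicate retests at 20 µM reaching about 50%, limit read from the data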;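 note: 0% = DMSO wells and 100% = wells with excess untagged CBFb-SMMHC; inhibitors lower the FRET ratio by blocking Runt binding to CBFb-SMMHC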
# Hck Nef HTS: inhibitors of Nef-activated human Hck kinase, primary screen, biochemical, Z-Lyte FRET, 384-well, Hck-YEEI | actives 0.68% (n = 220,000) | Tyrosine-protein kinase HCK (Homo sapiens), P08631 | inhibition, % at 20 µM | Recombinant Hck-YEEI plus Nef, Z-Lyte FRET kinase assay;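 active = Hck-Nef kinase inhibition above about 50%, limit read from the data; inactive = inhibition below that limit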;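 note: 0% = DMSO with Hck plus Nef and 100% = Hck alone without Nef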
# DSG3 Ab inh: inhibitors of pemphigus antibody binding to DSG3, primary screen, biochemical, bead-based, flow cytometry, scFv-GFP; Desmoglein-3 (Homo sapiens), P32926; DSG3-coupled beads, scFv-anti-DSG3-GFP binding; stronger effect = lower value; binding (percent of control), % at 10 µM; actives 0.48% (n = 310,000);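 active = binding more than 3 SD below its plate's average and above zero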;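 note: hits lower antibody fragment binding to DSG3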
# p-CIP stab down: p/CIP-EGFP fusion destabilizers, primary screen, fluorescence, F442A cells; AID 1984, 2009; decrease of EGFP signal, % at 10 µM; 16 h; actives 0.01% (n = 290,000);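 active = EGFP signal decrease of at least 30% at 10 µM or well 3 SD below plate mean, unless failing retest; inactive = the rest, including hits failing retest or dose response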
# RanGTP-Imp inh: inhibitors of RanGTP-importin-beta interaction, primary screen, biochemical, FRET, CFP-Ran, YFP-importin-beta, homogeneous; cell-free CFP-Ran/YFP-importin-beta FRET ratio; inhibition, % (no concentration beside the values); actives 1.1% (n = 300,000);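 active = more than half of the replicate wells show a fall in the fluorescence ratio signal beyond about 16%, limit read from the data, passing the limit was not always enough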;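 note: 0% = DMSO wells and 100% = Ran loaded with GDP instead of GTP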
# * = called active by the depositor; i = inactive; u = inconclusive; x = not tested or not shown. This is a sample that favours compounds with a hit; in the whole collection about 2.1% have one here.
SMILES,Runt-CBFb FRET,Runt-SMMHC FRET,Hck Nef HTS,DSG3 Ab inh,p-CIP stab down,RanGTP-Imp inh
COc1cccc(/C=N/N(C)C2=NS(=O)(=O)c3ccccc32)c1O,x,x,x,80*,-11,0
O=S(=O)(Nc1ccc(-c2nc3cccnc3s2)cc1)c1cccs1,91*,145*,116*,99,2,10
Cc1c(C(=O)N2CCCC2)c(S(=O)(=O)Nc2ccccc2)c(C)n1C,x,x,x,x,2,-5
CCN(C(=O)c1cc2c(=O)n3cccc(C)c3nc2n1CCCOC)C1CCCCC1,x,x,x,101,5,7
O=S(=O)(c1ccc(S(=O)(=O)N2CCC(O)CC2)cc1)N1CCCC1,x,x,x,100,5,0
CCN(CC)S(=O)(=O)c1cccc(NC(=O)CSc2nnc(N)s2)c1,0,-2,8,94,-9,30*
CCN(CC)S(=O)(=O)c1cc(NC(=O)Cn2ncc(Cl)c(Cl)c2=O)ccc1C,-2,-13,74*,83,-4,-2
O=C1CCN(Cc2ccc(O)cc2)CCN1CCO,x,x,x,x,2,-1
CC1=Nc2ccccc2/C1=C\c1nc(-c2ccc(C(F)(F)F)cc2)oc1O,-31,-75,1,130,-333,-30
NC(N)=Nc1nc2ccc(Cl)cc2c(=O)[nH]1,0,1,35,97,-9,0
CN(C)CCCNS(=O)(=O)c1cc(Cl)ccc1Cl,-1,-2,1,101,-12,0
Cc1nn(C)cc1S(=O)(=O)N1CCCC(C(=O)O)C1 (configuration not stated),0,-2,16,100,13,-4
COc1ccc(C2(C)NC(=O)N(CC(=O)Nc3ccc(C)cc3Br)C2=O)cc1OC (configuration not stated),x,x,x,107,-11,8
CCS(=O)(=O)Nc1cccc(-c2nc3cccnc3s2)c1,0,-2,22,100,-9,0
CCOC(=O)C1=C(O)/C(=C/c2cn(CC(=O)N3CCCC3)c3ccccc23)SC1=Nc1ccccc1,21,83*,10,103,-1,0
COc1ccc2c(C=Nc3c(C)n(C)n(-c4ccccc4)c3=O)c(O)n(Cc3ccco3)c(=O)c2c1,-10,-140,1,103,-4,20*
O=C(O)c1cccc(-n2cccc2/C=C2/NC(=O)N(c3cccc(Cl)c3)C2=O)c1,20,29,47,89,4,0
COC(=O)C1=CN(Cc2cccs2)C=C(C(=O)OC)C1c1cccc(Cl)c1,37,85*,59*,99,-12,7
CNCC(=O)N(CC(C)C)c1c(N)n(CC(C)C)c(=O)[nH]c1=O,8,56*,2,102,10,2
COc1ccccc1C1C2=C(CC(C)(C)CC2=O)N(CC(=O)O)C2=C1C(=O)CC(C)(C)C2,x,x,x,101,-15,164*
Cc1cccn2c(=O)c3cc(C#N)c(=NC(=O)c4cccs4)n(CC(C)C)c3nc12,39,88*,16,x,-8,151*
CCN(CC)c1ccc2c(C)c(CN3CCOCC3)c(=O)oc2c1,11,41,102*,x,11,1
O=C(O)CCCN1C(=O)/C(=C\c2ccc(-c3nc4ccccc4s3)o2)SC1=S,22,-37,20,74*,-10,-10
c1ccc(-c2nc(N3CCNCC3)nc3ccccc23)cc1,20,41,11,94,-4,13
CC(C)Oc1ccc(C2CC(=O)N(c3ccc(N(C)C)cc3)C2=O)cc1 (configuration not stated),-6,-8,14,77*,7,-1
SMILES,Runt-CBFb FRET,Runt-SMMHC FRET,Hck Nef HTS,DSG3 Ab inh,p-CIP stab down,RanGTP-Imp inh
C[C@]12CC[C@@H]3c4ccc(O)cc4CC[C@H]3[C@@H]1CC[C@@H]2O,-3,0,2,53*,-10,0
CCCCc1cc(=O)oc2c(CN(C)C)c(O)ccc12,48,107*,83*,116,-9,10
O=c1oc2ccc3ccccc3c2cc1-c1nnc(-c2cccs2)o1,19,58*,0,92,-6,114*
CC(=O)c1ccc2c(c1)C1C=CCC1C(c1ccncc1)N2 (configuration not stated),-16,-44,-1,95,-6,-10
CCOc1cc(C2C3=C(CCCC3=O)N(CCC(=O)O)C3=C2C(=O)CCC3)ccc1OS(=O)(=O)c1ccc(C)cc1,26,x,33,106,-11,104*
CCN(CC)c1ccc(/C=N/NC(=O)c2ccoc2C)cc1,8,21,61*,105,-2,-2
Nc1nnc(-c2cc3c(ccc4ccccc43)oc2=O)s1,20,92*,6,x,-14,x
COC(=O)C1=C(N)Oc2cc(C)n(CC3CCCO3)c(=O)c2C1c1ccccc1 (configuration not stated),-2,5,0,98,-14,9
CN(CC(=O)Nc1ccc(F)cc1)C(=O)c1ccc(OCc2cn3ccccc3n2)cc1,x,x,x,94,x,x
CCS(=O)(=O)c1ccc2oc(Nc3cccc(OC)c3)nc2c1,2,1,0,102,3,-7
COc1ccc2cc(C(N)=O)c(=Nc3ccc(C)cc3)oc2c1,-2,-1,-40,94,13,5
CCc1ccc(C2=NN(c3ccc(S(N)(=O)=O)cc3)C(c3ccc(F)cc3)C2)cc1 (configuration not stated),9,41,74*,94,6,u
Cc1cc(NCC2CCCO2)n2c(nc3ccccc32)c1C#N (configuration not stated),17,37,95*,109,-10,9
COC(=O)c1ccc(=O)c2nc3/c(=C/O)c(O)cc(=O)c3[nH]c12,15,52,14,50*,-5,x
CCN(CC)c1ccc(C(=O)OCc2cc(=O)oc3cc(O)ccc23)cc1,50*,119*,18,86*,-3,8
Cc1cc2c(NCc3ccccc3)ncnc2s1,x,x,x,112,-13,1
